Results from paper PMC3159870 (European journal of nuclear medicine and molecular imaging, 2010).
Like-named read-outs stand apart in the source and are kept apart here.

Tests used:
TSPO [1] = conditions: human brain tissue; cited from earlier work
TSPO [2] = test: in vitro affinity for TSPO in human brain tissue; type: binding; conditions: PBR06 relative to PBR28
TSPO [3] = type: binding, human; conditions: membranes of white blood cells
[4] = octanol/phosphate buffer, pH 7.4; cited from earlier work
[5] = radiation exposure; cited from earlier work
TSPO [6] = type: in vivo, human
In short: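 Eight healthy volunteers (2 women, 6 men; 32±11 y), each scanned once with each aryloxyanilide radioligand (18F: 170±26 MBq; 11C: 567±84 MBq; i.v. bolus). Dynamic PET on GE Advance. Radial arterial plasma parent separated by radio-HPLC gave the input function. VT fitted from the first 120 min, then divided by per-scan fP. Ten regions; mean ± SD; repeated-measures ANOVA.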

[7] = kinetics of radioligand in plasma and brain after bolus intravenous injection; type: in vivo, human
TSPO [8] = conditions: monkey brain; cited from earlier work
TSPO [9] = test: in vivo affinity ratio from slope of regression of regional VT/fP; set-up: species or system human; conditions: VT/fP values in ten brain regions
plasma free fraction = type: in vitro ADME, human; conditions: eight subjects
[10] = mean of ten brain regions, eight subjects, 120 min data

## COc1ccc(OC)c(CN(C(=O)CF)c2ccccc2Oc2ccccc2)c1 [PBR06]
TSPO [1]
  Ki: 1 nM
TSPO [2]
  fold higher in vitro affinity than PBR28: 2.5 fold

## COc1ccccc1CN(C(C)=O)c1cnccc1Oc1ccccc1 [PBR28]
TSPO [1]
  Ki: 2.5 nM
TSPO [3]
  fold lower affinity in non-binders than in the majority (90%) of the population: about 50 fold
[4]
  log D: 3.0

## COc1ccc(OC)c(CN(C(=O)C[18F])c2ccccc2Oc2ccccc2)c1 [^18F-PBR06]
[5]
  effective dose: 18.5 µSv/MBq
TSPO [6]; Anterior cingulate
  VT: 2.05±0.42 ml × cm^−3
  VT/fP: 97.7±21.5 ml × cm^−3
TSPO [6]; Caudate
  VT: 1.72±0.28 ml × cm^−3
  VT/fP: 83.2±20.3 ml × cm^−3
TSPO [6]; Cerebellum
  VT: 2.26±0.61 ml × cm^−3
  VT/fP: 108.0±33.4 ml × cm^−3
TSPO [6]; Frontal cortex
  VT: 2.10±0.40 ml × cm^−3
  VT/fP: 100.3±22.6 ml × cm^−3
TSPO [6]; Medial temporal cortex
  VT: 2.05±0.46 ml × cm^−3
  VT/fP: 97.7±22.8 ml × cm^−3
TSPO [6]; Occipital cortex
  VT: 2.17±0.40 ml × cm^−3
  VT/fP: 104.0±24.3 ml × cm^−3
TSPO [6]; Parietal cortex
  VT: 2.10±0.39 ml × cm^−3
  VT/fP: 100.3±20.4 ml × cm^−3
TSPO [6]; Putamen
  VT: 1.98±0.36 ml × cm^−3
  VT/fP: 94.8±21.2 ml × cm^−3
TSPO [6]; Temporal cortex
  VT: 2.24±0.43 ml × cm^−3
  VT/fP: 107.4±27.7 ml × cm^−3
TSPO [6]; Thalamus
  VT: 2.37±0.44 ml × cm^−3
  VT/fP: 113.6±25.7 ml × cm^−3
TSPO [6]; [10]
  VT: 2.1±0.4 ml × cm^−3
  VT/fP: 100.7±24.0 ml × cm^−3
[7]; human brain, after injection
  time of peak brain uptake of radioactivity: ≤ 5 min
[7]; human plasma, after injection
  time of peak plasma concentration of total parent radioligand: ≤ 2 min
[7]; mean of ten regions in eight subjects
  peak concentration of brain uptake: 1.2 SUV
[7]; range, ten regions in eight subjects
  peak concentration of brain uptake, range: 1.0–1.6 SUV
TSPO [8]
  specific binding as part of total uptake: greater than 90%
TSPO [9]
  95% confidence interval of slope (in vivo affinity ratio): 0.89–1.84
Plasma free fraction
  plasma free fraction (fP): 2.2±0.6%
